LMPTP inh: LMPTP phosphatase inhibitors, primary screen, biochemical, fluorescence intensity, uHTS; Low molecular weight phosphotyrosine protein phosphatase (Homo sapiens), P24666; recombinant LMPTP-A, OMFP fluorogenic substrate; inhibition, % at 20 µM; 360,000 tested, 0.22% active;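 active = compounds that cut the enzyme signal by at least half of the control window in the single-dose screen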
Target sequence (P24666 whole entry, looked up): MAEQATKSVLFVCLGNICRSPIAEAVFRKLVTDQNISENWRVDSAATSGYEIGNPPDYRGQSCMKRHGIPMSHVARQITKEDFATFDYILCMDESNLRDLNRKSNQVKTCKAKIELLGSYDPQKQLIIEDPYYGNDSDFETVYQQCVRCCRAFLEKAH
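Test system: LMPTP-A phosphatase enzyme; input: 0.625 nM LMPTP-A final; reagent: OMFP substrate, 400 µM final; compound dosing: 20 µM single dose, 3% DMSO; incubation: 50 min dark incubation at room temperature; measured by: endpoint fluorescence intensity from OMFP dephosphorylation; measure: % inhibition relative to no-enzyme and uninhibited control wells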
SUMO1-SIM PPI: modulators of SUMO1 protein-protein interactions, primary screen, biochemical, uHTS; inhibition, % at 20 µM; AID 602429, 2012; SUMO1 binding to a labelled peptide, TR-FRET, 1 h; 360,000 tested, 0.33% active; Small ubiquitin-related modifier 1 (Homo sapiens), P63165; in the data active = inhibition above about 37%
Target sequence (P63165 whole entry, looked up): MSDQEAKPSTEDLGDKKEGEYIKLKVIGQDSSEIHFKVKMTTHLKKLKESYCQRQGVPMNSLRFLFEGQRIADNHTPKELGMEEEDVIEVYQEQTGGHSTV
Scp1 inh: Scp-1 phosphatase inhibitors, primary screen, biochemical, colorimetric, uHTS. Carboxy-terminal domain RNA polymerase II polypeptide A small phosphatase 1 (Homo …. Recombinant Scp1, phosphopeptide, malachite green phosphate absorbance. inhibition, % at 20 µM. 340,000 tested, 0.88% active. AID 493091, 2011;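 active = inhibition above about 50% at 20 µM, limit read from the data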
Target sequence (Q9GZU7 76-261 limits assumed): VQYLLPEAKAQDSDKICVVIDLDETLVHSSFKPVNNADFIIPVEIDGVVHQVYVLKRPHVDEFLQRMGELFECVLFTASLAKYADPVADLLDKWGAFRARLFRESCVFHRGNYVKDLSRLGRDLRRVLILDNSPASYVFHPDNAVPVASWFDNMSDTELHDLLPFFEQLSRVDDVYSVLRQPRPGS
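assay system = SCP-1 phosphatase catalytic domain, residues 76-261 | buffer or medium = 50 mM Tris acetate pH 5.5, 0.005% Tween-20, 10 mM MgCl2 | incubation = enzyme reaction 45 min at room temperature, colour 5 min, stabilisation 30 min | signal = Phosphate-binding colour reagent, absorbance read at 630 nm | measure = % inhibition at 20 µM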
DNMT1 block: human DNMT1 methyltransferase inhibitors, primary screen, biochemical, molecular beacon, fluorescence, HinP1I cleavage, uHTS; inhibition (reported as % activation of signal), % at 10 µM; 360,000 tested, 0.83% active; AID 588458, 2011; in the data active = inhibition above about 50%
STEP block: STEP phosphatase inhibitors, primary screen, biochemical, fluorescence intensity, uHTS | Tyrosine-protein phosphatase non-receptor type 5 (Homo sapiens), P54829 | recombinant STEP, OMFP fluorogenic substrate | inhibition, % at 20 µM | 360,000 tested, 0.25% active | AID 588621, 2011;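 active = inhibition at 20 µM, scaled per plate between control wells, above about 37%, limit read from the data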
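medium = Bis-Tris buffer pH 6.0, 2.5 mM DTT, 0.005% Tween 20 | test system = STEP (striatal-enriched tyrosine phosphatase) enzyme, cell-free | measure = normalized % inhibition | compound dosing = 20 µM, 1% DMSO | also added = 25 µM OMFP | schedule = reaction 20 min, ambient temperature | measured by = fluorescence read at 480 nm ex / 540 nm em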
DNMT1 confirm: DNMT1 methyltransferase inhibitor retest, confirmation, biochemical, molecular beacon, fluorescence, single concentration | shares compounds with DNMT1 block | DNMT1 molecular beacon HinP1I cleavage | inhibition, % at 10 µM | 2,300 tested, 8% active | AID 602385, 2012;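 active = average inhibition of at least 30% in the single-concentration confirmation test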
Beacon interf: beacon fluorescence artifact counter-screen. shares compounds with DNMT1 block. DNMT1 molecular beacon spectral interference counterscreen, fluorescence 485/520. activation (fluorescence interference), % at 10 µM. 2,300 tested, 1% active;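 active = activation of at least 30% at 10 µM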;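 also: DNMT1 catalytic domain with a HinP1I cleavage step and a FAM/dabcyl DNA beacon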
Large screens that a line does not name were inactive (follow-up assays come after a bar, where shown). In the library only some 1.8% were active in any assay of this set; here they are far more common.

COc1cc(/C=C(\C#N)C(=O)NCC2CCCO2)cc(OC)c1OC (configuration not stated)	DNMT1 block 57 | DNMT1 confirm inactive | Beacon interf inactive
CSc1ccc(OC2(C)CCN(Cc3ccc4c(c3)OCCO4)C2)cc1 (configuration not stated)	none (no result: Scp1 inh)
CNC(=O)COC(=O)c1cc(-c2ccco2)nc2ccccc12	Scp1 inh 75.7, DNMT1 block 56.1 | DNMT1 confirm inactive | Beacon interf inactive
CCN(CC)C(=O)COC(=O)c1cc(-c2ccco2)nc2ccccc12	Scp1 inh 82.1, DNMT1 block 72.7 | DNMT1 confirm inactive | Beacon interf inactive
Cn1c(O)c(C2=c3ccccc3=NC2=O)[nH]c1=S	none
O=S(=O)(NC1CCCCC1Nc1ccc(Cl)cc1)c1ccccc1 (configuration not stated)	DNMT1 block 73 | DNMT1 confirm inactive | Beacon interf inactive
CCCCCCSc1ccc(-c2nc3ccc(Cl)cn3c2NCCCC)cc1OC	DNMT1 block 78.9 | DNMT1 confirm inactive | Beacon interf inactive
CCc1nnc(NC(=O)Cn2c(=O)oc3ccccc32)s1	none
CNS(=O)(=O)c1ccc(NC(=O)c2cnn3c(C(F)F)cc(-c4ccccc4)nc23)cc1	DNMT1 block 53 | DNMT1 confirm inactive | Beacon interf inactive
Cc1ccc(C(=O)Nc2nc(-c3ccc([N+](=O)[O-])cc3)cs2)o1	DNMT1 block 51.4 | DNMT1 confirm inactive | Beacon interf inactive
O=C(CNC(=O)Cc1ccccc1)NCC(=O)OCc1ccccc1	DNMT1 block 68 | DNMT1 confirm inactive | Beacon interf inactive
COc1ccc(C=C2CS(=O)(=O)CC(=Cc3ccc(OC)cc3)C2=O)cc1	none (no result: Scp1 inh)
CC(=O)Nc1ccc(/C=N/NC(=O)c2cc(-c3ccco3)nc3ccccc23)cc1	none
CCCCn1c(NC(=O)CC)c(C#N)c2nc3ccccc3nc21	DNMT1 block 73.6 | DNMT1 confirm inactive | Beacon interf inactive
CC1=C(C(=O)N2CCOCC2)CC(CC(=O)NCc2cccs2)C(=O)N1Cc1ccccc1 (configuration not stated)	none (no result: Scp1 inh)
COc1ccccc1C(=O)NCC(=O)NCCC(c1ccccc1)c1ccccc1	none
NC(=O)CC(NC(=O)Cc1ccc(Br)cc1)c1ccc(N2CCCCCCC2)c([N+](=O)[O-])c1 (configuration not stated)	DNMT1 block 65 | DNMT1 confirm inactive | Beacon interf inactive
Nc1[nH]c(C(=O)c2ccccc2)c(-c2ccncc2)c1C(=O)NCCc1c[nH]c2ccccc12	none (no result: Scp1 inh, DNMT1 block, STEP block)
Cc1ccc(Cn2c(SCc3cccnc3)nc3c2c(=O)n(C)c(=O)n3C)cc1	DNMT1 block 107.6 | DNMT1 confirm inactive | Beacon interf inactive
COc1ccc(S(=O)(=O)N2CCOCC2)cc1NC(=O)c1cc(C)oc1C	DNMT1 block 65 | DNMT1 confirm inactive | Beacon interf inactive
COc1cc(C=c2c3ccccc3n3c2cc(-c2ccccc2)[n+]3C)cc(OC)c1OC	none
COC(=O)c1sccc1NC(=O)c1cc(-c2cccc(C)c2)nc2ccccc12	DNMT1 block 50.1 | DNMT1 confirm inactive | Beacon interf inactive
Cc1cccc(-n2ccc(=O)c(C(=O)Nc3ccc(S(=O)(=O)Nc4nccs4)cc3)n2)c1	none
CCOc1ccc(NC(=O)CN(C)C(=O)c2cc3c(s2)CCC3)cc1OCC	DNMT1 block 94 (no result: Scp1 inh) | DNMT1 confirm inactive | Beacon interf inactive
CC(=O)NC(c1cccc(F)c1)c1nc(-c2cc(F)cc(Cl)c2)cs1 (configuration not stated)	DNMT1 block 58.5 (no result: Scp1 inh) | DNMT1 confirm inactive | Beacon interf inactive
COCCCn1c(=O)c2sccc2n2c(CCCC(=O)NCc3ccc(F)cc3)nnc12	none

Screening data from PubChem.
